Published values of several laboratories.
Protocols differ between the studies behind these lines.
Cell line: MCF7
Observed: cell growth or viability

SMILES | method | time | IC50
COc1cccc2c1C(=O)c1c(O)c3c(c(O)c1C2=O)C[C@@](O)(C(=O)CO)C[C@@H]3O[C@H]1C[C@H](N)[C@H](O)[C@H](C)O1 | MTT | 24 h | 3.94 µM
O=C1CS/C(=N\c2cc(C(F)(F)F)ccc2-c2nnc(N3C(=O)CS/C3=N\c3cc(O)cc(Br)c3)s2)N1c1cc(O)cc(Br)c1 | MTT |  | 73.5 µM
COc1ccc2c(-c3ncc(-c4ccccc4)o3)nn(Cc3ccccc3)c2c1 |  | 48 h | 88 µM
O=C1C(Cl)=C(n2ccnc2)C(=O)c2ccccc21 | MTT | 24 h | 48.8 µg/mL
COc1ccc(C=NNC(=O)c2cc(-c3ccccc3)n(-c3ccc(S(N)(=O)=O)cc3)n2)cc1OC | fluorescence | 48 h | 21.1 µM
O=C(C=Cc1cccs1)c1ccc(OCCOc2ccc(C(=O)C=Cc3cccs3)cc2)cc1 | MTT | 48 h | 7.87 µM
CC(=NNC(=O)c1cc(-c2ccccc2)n(-c2ccc(S(N)(=O)=O)cc2)n1)c1ccc(Br)cc1 | fluorescence | 48 h | 35.4 µM
C=CCN1C(=O)C(=Nc2cccc(C)c2)c2ccccc21 | MTT | 48 h | > 100 µM
Cc1ccc(NNc2nc3ccc(Br)cc3c(=O)n2-c2ccccc2)cc1 | MTT | 48 h | > 200 µM
COc1cc(N=C2C(=O)N(Cc3ccccc3)c3ccccc32)cc(OC)c1 | MTT | 48 h | 0.56 µM
S=C(N/N=C/c1cccc2cc3ccccc3nc12)Nc1ccccc1 | MTT | 48 h | > 50 µM
O=C(O)c1c[nH]c2ccc(Oc3ccccc3)cc2c1=O | MTT | 24 h | 311 µM
Cc1nc2ccc(-c3ccc(F)c(F)c3)cc2c(O)c1C(=O)O | MTT | 48 h | ≥ 100 µM
CNC(=S)N/N=C/c1cccc2cc3ccccc3nc12 | MTT | 48 h | 18.8 µM
O=[N+]([O-])c1cc(Br)c(O)c(C=NNc2ccc(C(F)(F)F)cc2)c1 | MTT | 24 h | 8 µM
COc1cc([C@@H]2c3cc4c(cc3[C@@H](O[C@@H]3O[C@@H]5CO[C@@H](C)O[C@H]5[C@H](O)[C@H]3O)[C@H]3COC(=O)[C@H]23)OCO4)cc(OC)c1O | MTT | 48 h | 10.9 µM
CC(C)c1cccc(C(C)C)c1N=C1C(=O)N(Cc2cccc(Cl)c2)c2ccccc21 | MTT | 48 h | 46.5 µM
C/C(=N\C(=N)/N=C(\C)c1c(O)c2ccccc2oc1=O)c1c(O)c2ccccc2oc1=O | MTT | 48 h | 19.6 µM
C[C@H]1[C@H](C)CC[C@]2(C)CC[C@]3(C)C(=CC(=O)[C@@H]4[C@@]5(C)CC[C@@H](O)[C@](C)(C(=O)NCc6cn(-c7cccc(Br)c7)nn6)[C@@H]5CC[C@]43C)[C@H]12 | MTT | 24 h | 67 µM

SMILES | method | time | IC50
O=S(=O)([O-])c1ccc(O)c(C=NNC(=S)Nc2cccc3ccccc23)c1.[Na+] | MTT | 48 h | > 800 µg/mL
CCc1ccc(N=C2C(=O)N(Cc3ccccc3)c3ccccc32)cc1 | MTT | 48 h | 10.5 µM
CCOC(=O)c1c(C)nc2ccc(-c3ccc(OCc4ccccc4)c(F)c3)cc2c1O | MTT | 48 h | 5 µM
NNc1nc2ccc(Br)cc2c(=O)n1-c1ccc(F)cc1 | MTT | 48 h | 10 µM
CC(=O)c1c(O)c2ccccc2oc1=O | MTT | 48 h | 32.5 µM
O=C1CS/C(=N\c2cc(C(F)(F)F)ccc2-c2nnc(N3C(=O)CS/C3=N\c3ccc(F)c(O)c3)s2)N1c1ccc(F)c(O)c1 | MTT |  | 25.8 µM
CC(=O)OC[C@H]1O[C@@H](n2cc(Cn3c(C(C)=O)nc4ccccc43)nn2)[C@H](OC(C)=O)[C@@H](OC(C)=O)[C@H]1OC(C)=O | LDH | 48 h | 3.79 µM
c1ccc(-c2noc(-c3nn(Cc4ccncc4)c4ccccc34)n2)cc1 |  | 48 h | 18.7 µM
COc1cc(C=NNC(=O)c2cc(-c3ccccc3)n(-c3ccc(S(N)(=O)=O)cc3)n2)cc(OC)c1OC | fluorescence | 48 h | 21.6 µM
O=C1CS/C(=N\c2cc(C(F)(F)F)ccc2-c2nnc(N3C(=O)CS/C3=N\c3ccc(-c4ccccc4)cc3)s2)N1c1ccc(-c2ccccc2)cc1 | MTT |  | 90.1 µM
COc1cc(C2C3=C(Nc4nc(SC)[nH]c(=O)c42)c2ccccc2C3=O)ccc1O (centres unmarked) | MTT | 72 h | > 1000 µM
C/C(=N\CCNCC/N=C(\C)c1c(O)c2ccccc2oc1=O)c1c(O)c2ccccc2oc1=O | MTT | 48 h | 11 µM
Cc1ccc(CN2C(=O)C(=Nc3c(C(C)C)cccc3C(C)C)c3ccccc32)cc1 | MTT | 48 h | 53.1 µM
O=c1[nH]cc(F)c(=O)[nH]1 | MTT | 48 h | 11.3 µM
CN1CCC(NC2CCc3[nH]c4c(C(N)=O)ccc(-c5ccccc5Cl)c4c3C2)CC1 (centres unmarked) |  | 96 h | 0.0164 µM
C[C@H]1[C@H](C)CC[C@]2(C)CC[C@]3(C)C(=CC(=O)[C@@H]4[C@@]5(C)CC[C@@H](O)[C@](C)(C(=O)NCc6cn(-c7ccc(Cl)cc7)nn6)[C@@H]5CC[C@]43C)[C@H]12 | MTT | 24 h | 134 µM
COc1ccc(N(Cc2csc(-c3ccc(C)cc3)n2)C(=O)CCCCCC(=O)NO)cc1 | MTT | 72 h | 3.31 µM
O=C1Nc2ccccc2/C1=N/N=C/c1cccc([N+](=O)[O-])c1 | MTT | 48 h | 22.8 µg/mL
C[C@H]1[C@H](C)CC[C@]2(C)CC[C@]3(C)C(=CC(=O)[C@@H]4[C@@]5(C)CC[C@@H](O)[C@](C)(C(=O)NCc6cn(-c7ccc(Br)cc7)nn6)[C@@H]5CC[C@]43C)[C@H]12 | MTT | 24 h | 75.1 µM

SMILES | method | time | IC50
Cc1nc2ccc(-c3ccc(OCc4ccccc4)c(F)c3)cc2c(O)c1C(=O)O | MTT | 48 h | ≥ 100 µM
O=C1C(=Nc2ccc(Cl)cc2)c2ccccc2N1Cc1ccc(Br)cc1 | MTT | 48 h | 2.16 µM
Fc1ccccc1Nc1nc(-c2ccncc2)nc2c1CNCC2 | MTT |  | > 100 µM
Fc1ccc2c(-c3ncc(-c4ccccc4)o3)nn(Cc3ccccc3)c2c1 |  | 48 h | 71 µM
CN(C)C(=O)Nc1nc2ccc(Br)cc2c(=O)n1-c1ccccc1 | MTT | 48 h | 109 µM
CCOC(=O)C(=CNc1ccc(Oc2ccccc2)cc1)C(=O)OCC | MTT |  | ≥ 200 µM
Cc1noc(-c2nn(Cc3ccc(Cl)cc3Cl)c3ccccc23)n1 |  | 48 h | 47.5 µM
O=C1CS/C(=N\c2cc(C(F)(F)F)ccc2-c2nnc(N3C(=O)CS/C3=N\c3cccc(Cl)c3)s2)N1c1cccc(Cl)c1 | MTT |  | 49.2 µM
O=C(/C=C/c1ccc(F)cc1)c1nc2ccccc2n1Cc1cn([C@@H]2O[C@H](CO)[C@H](O)[C@H](O)[C@H]2O)nn1 | LDH | 48 h | 1.99 µM
CC1CCC(C(C)C)C(OC2=C(Cl)C(=O)c3ccccc3C2=O)C1 (centres unmarked) | MTT | 24 h | 21.9 µg/mL
O=C1C(=Nc2ccc(Cl)cc2Br)c2ccccc2N1Cc1ccc(Br)cc1 | MTT | 48 h | 2.54 µM
CC(C)c1ccc(/C=C2\N=C(SCC(=O)O)N(c3ccccc3)C2=O)cc1 | MTT |  | 49.2 µg/mL
CC(=O)OC[C@H]1O[C@@H](n2cc(Cn3c(C(=O)/C=C/c4ccc(F)cc4)nc4ccccc43)nn2)[C@H](OC(C)=O)[C@@H](OC(C)=O)[C@H]1OC(C)=O | LDH | 48 h | 2.48 µM
COC(=O)c1ccc2c(c1)NC(=O)/C2=C(\Nc1ccc(N(C)C(=O)CN2CCN(C)CC2)cc1)c1ccccc1 | MTT | 24 h | 0.98 µM
O=C1Nc2ccccc2C1=Nc1cccc(Cl)c1 | MTT | 48 h | > 100 µM
O=[N+]([O-])c1cc(Br)c(O)c(C=NNc2ccccc2)c1 | MTT | 24 h | 6.4 µM
O=C(NCc1ccc(OC(F)(F)F)cc1)c1cn(Cc2ccc(F)cc2)c2ccc(Oc3ccccc3)cc2c1=O | MTT | 24 h | 343 µM
C(=N\Nc1cc(N/N=C/c2cccc3cccnc23)nc(-c2ccccc2)n1)/c1cccc2cccnc12 | MTT | 48 h | 10.4 µM
